Experiment [1] has as its target HIV-1 RT-associated RNase H (Human immunodeficiency virus type 1 group M subtype B, UniProt P04585). The experiment is described as follows: RNase H activity on fluorescent RNA/DNA hybrid, HIV-1 RT. The format is biochemical. The note with it: for IC50: IC50 HIV-1 RT; for IC50 / IC50 HIV-1 RT: RNase H activity, triplicate assays. In outline: (§1)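 RNase H cleavage of a fluorescent RNA/DNA hybrid was measured with recombinant E. coli-expressed RT (wild-type p66/p51 for HIV-1; same expression system for HIV-2). Test compound, from a 20 mM DMSO stock, was tested in 2-fold dilutions from 100 μM to […]. Fluorescence was read every 40 s over 30 min. Rates came from the linear portion of the curves, and dose–response curves were fitted. Assays were run in triplicate.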

For experiment [2], the target named is HIV-2 RT-associated RNase H (Human immunodeficiency virus type 2 subtype A, UniProt P04584). As to the kind of experiment: RNase H activity on fluorescent RNA/DNA hybrid, HIV-2 RT. It counts as biochemical. The note with it: for IC50 HIV-2 RT: RNase H activity, triplicate assays. An outline of the steps:
as §1

The target of experiment [3] is T1, E.coli RNase HI (Escherichia coli, UniProt P0A7Y4).
T1 sequence (P0A7Y4 1-155): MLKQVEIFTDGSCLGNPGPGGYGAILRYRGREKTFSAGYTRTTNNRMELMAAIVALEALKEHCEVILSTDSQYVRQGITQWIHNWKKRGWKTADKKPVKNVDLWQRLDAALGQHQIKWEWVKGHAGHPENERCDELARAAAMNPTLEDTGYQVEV
The experiment is described as follows: RNase H activity on fluorescent RNA/DNA hybrid, E.coli RNase H. It counts as biochemical. The note with it: for IC50: IC50 E.c. Rnase H.

The target of experiment [4] is T2, human RNase H (Homo sapiens, UniProt O60930).
T2 sequence (O60930 1-286): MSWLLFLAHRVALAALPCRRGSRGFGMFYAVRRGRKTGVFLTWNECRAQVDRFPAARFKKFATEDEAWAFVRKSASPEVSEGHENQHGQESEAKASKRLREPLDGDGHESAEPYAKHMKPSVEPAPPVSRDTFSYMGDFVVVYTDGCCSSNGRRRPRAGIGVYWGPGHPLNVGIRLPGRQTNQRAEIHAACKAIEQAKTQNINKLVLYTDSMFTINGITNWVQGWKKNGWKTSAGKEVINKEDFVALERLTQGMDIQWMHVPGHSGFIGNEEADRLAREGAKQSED
The experiment is described as follows: RNase H activity on fluorescent RNA/DNA hybrid, human RNase H. The format is biochemical.

Experiment [5] concerns the target 12mer RNA/DNA hybrid. The experiment is described as follows: Surface plasmon resonance binding to immobilized RNA/DNA hybrid. The note with it: SPR; for binding to RNA/DNA hybrid substrate: concentration range of 50 nM–10 mM. On the technique in general: In SPR one partner is held on a chip, and binding of the other changes the refractive index at the surface.
The target in experiment [6] is HIV-1 RT RNase H activity (Human immunodeficiency virus type 1 group M subtype B, UniProt P04585). The experiment is described as follows: HIV-1 RT-catalyzed polypurine tract. The format is biochemical. The note with it: single concentration of 50 μM. An outline of the steps: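 Recombinant wild-type p66/p51 HIV-1 RT was expressed in E. coli. The substrate was a 5′[32P]-labeled HIV-1 PPT RNA primer, extended at its 3′ end by five deoxynucleotides, hybridized to its DNA complement. Test compound was diluted from a 20 mM DMSO stock into reaction buffer and tested at 50 μM. Controls were no inhibitor and DMSO alone. PPT hydrolysis products were assessed qualitatively.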

The target in experiment [7] is HIV-1 RT DNA polymerase (Human immunodeficiency virus type 1 group M subtype B, UniProt P04585). As to the kind of experiment: DNA-dependent DNA polymerase activity of HIV-1 RT. The note with it: single concentration of 50 μM. The format is biochemical.
Experiment [8] concerns the target HIV-2 RT DNA polymerase (Human immunodeficiency virus type 2 subtype A, UniProt P04584). As to the kind of experiment: DNA polymerase activity of HIV-2 RT. The note with it: 50 μM. It counts as biochemical.
Experiment [9] relates to HIV-1 infection. As to the kind of experiment: Cellular models of HIV-1 infection. It counts as cell-based.

Several values for one entry are separate records, joined by “and”; a condition that tells them apart may be missing. Equal entries are not always repeated. Entries after “also recorded” stand apart in the source; their conditions may differ. Bounds are passed on as bounds.

HIV-2 RT-associated RNase H, sequence (P04584 613-1171 limits assumed): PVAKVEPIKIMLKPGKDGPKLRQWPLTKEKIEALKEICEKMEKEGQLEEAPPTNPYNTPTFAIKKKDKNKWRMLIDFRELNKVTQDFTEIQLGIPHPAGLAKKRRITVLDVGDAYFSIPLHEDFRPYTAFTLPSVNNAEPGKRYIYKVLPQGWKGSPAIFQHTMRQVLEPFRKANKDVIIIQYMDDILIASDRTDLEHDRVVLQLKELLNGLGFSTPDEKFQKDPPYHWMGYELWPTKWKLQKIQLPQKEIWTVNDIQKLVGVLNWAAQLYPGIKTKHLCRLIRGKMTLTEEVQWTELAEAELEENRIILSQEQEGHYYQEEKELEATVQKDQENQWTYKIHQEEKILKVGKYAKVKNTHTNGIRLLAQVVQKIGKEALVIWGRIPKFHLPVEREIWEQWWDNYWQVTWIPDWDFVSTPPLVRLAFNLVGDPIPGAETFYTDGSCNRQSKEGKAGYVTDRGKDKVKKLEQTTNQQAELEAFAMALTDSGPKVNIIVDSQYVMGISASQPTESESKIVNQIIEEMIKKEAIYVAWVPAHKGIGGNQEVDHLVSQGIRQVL
HIV-2 RT-associated RNase H, sequence (P04584 613-1051 partner limits assumed): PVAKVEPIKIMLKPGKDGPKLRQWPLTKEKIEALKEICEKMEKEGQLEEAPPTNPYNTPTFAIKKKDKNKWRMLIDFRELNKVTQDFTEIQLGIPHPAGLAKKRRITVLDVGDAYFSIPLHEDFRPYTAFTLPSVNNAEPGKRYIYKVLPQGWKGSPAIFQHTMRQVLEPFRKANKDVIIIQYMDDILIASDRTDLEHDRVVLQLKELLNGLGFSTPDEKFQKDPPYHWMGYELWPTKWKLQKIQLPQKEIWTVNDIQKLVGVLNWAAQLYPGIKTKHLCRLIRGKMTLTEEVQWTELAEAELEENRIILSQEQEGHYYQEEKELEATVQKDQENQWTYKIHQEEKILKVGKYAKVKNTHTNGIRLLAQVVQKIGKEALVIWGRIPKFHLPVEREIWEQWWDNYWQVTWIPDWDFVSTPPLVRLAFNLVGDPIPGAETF
HIV-2 RT DNA polymerase, sequence (P04584 613-1171 limits assumed): as the sequence (P04584 613-1171 limits assumed) above
HIV-2 RT DNA polymerase, sequence (P04584 613-1051 partner limits assumed): as the sequence (P04584 613-1051 partner limits assumed) above

Turning to `CC(C)=CCc1ccc(=O)c(O)cc1C(C)C` [Nootkatin, 2-hydroxy-5-(3-methyl-2-butenyl)-4-(1-methylethyl)-2,4,6-cycloheptatrien-1-one], the IC50 in experiment [1] was > 100 µM; in experiment [2] it was > 100 µM; in [3] (triplicate assays) it was > 100 µM; in experiment [4], 25 µM.

Turning to `O=c1cccccc1O` [Tropolone, 2-hydroxy-2,4,6-cycloheptatrien-1-one], the IC50 was > 100 µM in [1], > 100 µM in [2], > 100 µM in [3] (triplicate assays) and 3 µM in experiment [4].

As to `CC[n+]1c(-c2ccccc2)c2cc(N)ccc2c2ccc(N)cc21` [ethidium bromide, reference compound], the Kd in [5] (read-out: Kd for intercalation into RNA/DNA hybrid, 25°C) is ~1.5 µM.

With `CC(C)c1ccccc(=O)c1O` [α-Thujaplicin, 2-hydroxy-3-(1-methylethyl)-2,4,6-cycloheptatrien-1-one], the IC50 in [1] was 50 µM; in [2], 33 µM; in experiment [3] (triplicate assays) it was > 100 µM; in experiment [4], 12 µM. Further, the “binding to RNA/DNA hybrid substrate” value in experiment [5] is on record as “do not bind”.

As for `CC(C)c1cccc(=O)c(O)c1` [β-Thujaplicin, 2-hydroxy-4-(1-methylethyl)-2,4,6-cycloheptatrien-1-one], the IC50 in experiment [1], in [2], in [3] (triplicate assays) and in experiment [4] was > 100 µM throughout. Further, the “IC50 HIV-1 RT” value in [1] was “completely inactive”. In addition, the “IC50 HIV-2 RT” value in [2] was “completely inactive”. Further, the “IC50 E.c. Rnase H” value in experiment [3] (triplicate assays) is “completely inactive”. Further, the “IC50 Hu Rnase H” value in [4] (triplicate assays) was “completely inactive”. The “binding to RNA/DNA hybrid substrate” value in experiment [5] is recorded as “do not bind”.

`CC(C)c1ccc(O)c(=O)c(O)c1` [β-Thujaplicinol, 2,7-dihydroxy-4-1(methylethyl)-2,4,6-cycloheptatrien-1-one] gave a Ki in [1] of 0.2 ± 0.07 µM. For the same molecule, the IC50 in experiment [1] is 0.2 µM and 0.21 µM; in experiment [2] it was 0.77 µM; in experiment [3] (triplicate assays) it was ~50 µM and 50 µM. The “mode of inhibition of HIV-1 RT/RNase H” value in [1] (non-linear fitting) is recorded as “mixed-type inhibition”. The “E.coli RNase H less sensitive than HIV-1 RNase H” value in [3] is listed as ~250 fold. In addition, in experiment [6], the “inhibition of PPT processing” value was “almost complete inhibition”. In addition, the “inhibition of DNA-dependent DNA polymerase activity of HIV-1 RT” value in [7] is “failed to inhibit; also recorded: without affecting; also recorded: do not inhibit; also recorded: unaffected”. Also, in experiment [8], the “inhibition of DNA polymerase activity of HIV-2 RT” value was “without affecting; also recorded: unaffected”. For the same molecule, in experiment [5], the “binding to RNA/DNA hybrid substrate” value is recorded as “do not bind”. Also, in experiment [9], the “activity in cellular models of HIV-1 infection” value is “inactive”.

`CC(C)c1ccc(O)c(=O)cc1` [γ-Thujaplicin, 2-hydroxy-5-1(methylethyl)-2,4,6-cycloheptatrien-1-one]: the IC50 was > 100 µM in experiment [1], > 100 µM in [2], > 100 µM in [3] (triplicate assays) and 2 µM in experiment [4]. The “IC50 HIV-1 RT” value in experiment [1] is reported as “failed to inhibit”. For the same molecule, the “IC50 HIV-2 RT” value in experiment [2] is “failed to inhibit”.

Usually IC50 stands for the concentration that inhibits the measured activity by half. Higher therefore signals weaker potency. One may read the Ki as a measure of affinity in units of concentration, obtained from inhibition or displacement. Higher therefore signals lower affinity.

Values taken from article PMC552956 (Nucleic Acids Research, 2005).
